In ChEMBL document CHEMBL1124464, “Peripherally acting enkephalin analogues. 2. Polar tri- and tetrapeptides” (1989):
pEC50: −log10 of the molar value.

Legend:
Format in all cases: functional
Mus musculus [1] = test: Antinociceptive activity of subcutaneously administered compound in acetic acid (AA) induced writhing mice; conditions: sc
Outline: (§1)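 Male TFW mice, groups of five to six, given drug subcutaneously (10 mL kg-1), then ip acetic acid 0.6% at 25 mL kg-1. Writhes counted for 5 min beginning 15 min after acetic acid. ED50 = dose reducing writhes 50% versus vehicle, by linear regression.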

Mus musculus [2] = test: Antinociceptive activity of subcutaneously administered compound in phenyl-p-benzoquinone induced writhing mice; conditions: Mus musculus, sc; read-out: ED50
Outline: (§2)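 Groups of five to six female CD1 mice given drug subcutaneously (10 mL kg-1) 30 min before ip phenyl-p-benzoquinone 2.5 mg kg-1. Writhes (abdominal constrictions/hind-limb extensions) counted over 2.5 min from 10 min post-PBQ. ED50, the dose giving 50% fewer writhes than vehicle, from linear regression.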

Cavia porcellus = species: Cavia porcellus; test: Inhibition of electrically induced contractions on the guinea pig ileum; conditions: read-out: ED50 (the source's name)
Outline: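 Guinea pig ileum contractions evoked by coaxial stimulation at 0.1 Hz, 0.5-ms pulses, supramaximal voltage, recorded isometrically; dose-response curves built with 15-min washout between doses.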

Mus musculus [3] = test: Antinociceptive activity of perorally administered compound (50 mg) in phenyl-p-benzoquinone induced writhing mice
Outline: (§3)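 Female CD1 mice, groups of five to six, dosed orally by blunt intragastric needle (10 mL kg-1) 30 min before ip phenyl-p-benzoquinone 2.5 mg kg-1. Abdominal constrictions/hind-limb extensions counted over 2.5 min starting 10 min after PBQ. ED50 = dose halving writhes versus vehicle, by linear regression.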

Mus musculus [4] = species: Mus musculus; test: Dose ratio in the presence and absence of the peripheral opioid antagonist in N-methyl-nalorphine in AA writhing mice
Outline: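 Acetic acid (0.6%, ip) writhing in male TFW mice; N-methylnalorphine 11.5 mg kg-1 ip 20 min before subcutaneous agonist. Writhes counted 5 min from 15 min post-irritant. Dose ratio taken as the shift between parallel regression lines with and without antagonist.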

Rodentia sp. [5] = test: Antinociceptive activity in the hot plate test (central activity) in rodents, when compound administered subcutaneously at 10 mg
Outline: (§4)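 Male CFLP mice, groups of five to six, placed on a copper surface held at 55 °C; latency to paw licking/shaking or jumping recorded, 30-s cut-off. Drug given subcutaneously at 10 mL kg-1. ED50 = dose doubling response latency versus vehicle, by parallel-line probit analysis.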

Rodentia sp. [6] = test: Antinociceptive activity in the hot plate test (central activity) in rodents, when compound administered subcutaneously at 20 mg; outline: as §4
Mus musculus [7] = test: Antinociceptive activity of perorally administered compound (20 mg) in phenyl-p-benzoquinone induced writhing mice
Outline: as §3, with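 “mice (Charles River),” for “mice,”, “PBQ at” for “phenyl-p-benzoquinone”, “extensions were” for “extensions”, “is the” for “=”, “vehicle, estimated” for “vehicle,”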

Mus musculus [8] = test: Antinociceptive activity of subcutaneously administered compound (1 mg) in phenyl-p-benzoquinone induced writhing mice; outline: as §2
Mus musculus [9] = test: Antinociceptive activity of perorally administered compound in phenyl-p-benzoquinone induced writhing mice; conditions: po; outline: as §3
Rodentia sp. [10] = test: Antinociceptive activity in the hot plate test (central activity) in rodents, when compound administered subcutaneously at 100 mg; outline: as §4
Mus musculus [11] = test: Antinociceptive activity of subcutaneously administered compound (30 mg) in acetic acid (AA) induced writhing mice; outline: as §1
Mus musculus [12] = test: Antinociceptive activity of subcutaneously administered compound (20 mg) in acetic acid (AA) induced writhing mice; outline: as §1
Mus musculus [13] = test: Antinociceptive activity of subcutaneously administered compound (3 mg) in acetic acid (AA) induced writhing mice; outline: as §1
Mus musculus [14] = test: Antinociceptive activity of subcutaneously administered compound (10) in phenyl-p-benzoquinone induced writhing mice; outline: as §2

SMILES	ED50 (Mus musculus [1])	ED50 (Mus musculus [2])	pEC50 (Cavia porcellus)	Ratio (Mus musculus [4])	Inhibition (Mus musculus [7])	Inhibition (Mus musculus [8])	further results
CC(=O)O.CCN(CCc1ccccc1F)C(=O)CNC(=O)[C@@H](CCCN=C(N)N)NC(=O)[C@@H](N)Cc1ccc(O)cc1	0.3 mg/kg	13.7 mg/kg	7.66	13.3			Inhibition (Mus musculus [3]): 0%; Inhibition (Rodentia sp. [5]): 0%
CC(=O)O.CCN(Cc1ccc(F)cc1)C(=O)CNC(=O)[C@@H](CCCN=C(N)N)NC(=O)[C@@H](N)Cc1ccc(O)cc1	0.09 mg/kg	10.4 mg/kg	7.20	3.9			Inhibition (Rodentia sp. [6]): 0%
CC(=O)O.CCN(CCc1cccs1)C(=O)CNC(=O)[C@@H](CCCN=C(N)N)NC(=O)[C@@H](N)Cc1ccc(O)cc1					21%	0%	
CC(=O)O.CCN(CCc1ccc([N+](=O)[O-])cc1)C(=O)CNC(=O)[C@@H](CCCN=C(N)N)NC(=O)[C@@H](N)Cc1ccc(O)cc1	3.1 mg/kg	17.5 mg/kg	7.31	4.5			ED50 (Mus musculus [9]): 43.5 mg/kg; Inhibition (Rodentia sp. [10]): 0%
CC(=O)O.CCN(CCCc1ccc([N+](=O)[O-])cc1)C(=O)CNC(=O)[C@@H](CCCN=C(N)N)NC(=O)[C@@H](N)Cc1ccc(O)cc1			5.74				Inhibition (Mus musculus [11]): 0%
CC(=O)O.CCN(CCc1ccc(Cl)c(Cl)c1)C(=O)CNC(=O)[C@@H](CCCN=C(N)N)NC(=O)[C@@H](N)Cc1ccc(O)cc1		4.7 mg/kg	7.90	0.5	0%		Inhibition (Mus musculus [12]): 0%; Inhibition (Rodentia sp. [10]): ~100%
CC(=O)O.CCN(CCc1ccccc1[N+](=O)[O-])C(=O)CNC(=O)[C@@H](CCCN=C(N)N)NC(=O)[C@@H](N)Cc1ccc(O)cc1	2.7 mg/kg	31 mg/kg	6.93	6.4			Inhibition (Mus musculus [3]): 0%; Inhibition (Rodentia sp. [6]): 0%
CC(=O)O.CCN(CCc1ccncc1)C(=O)CNC(=O)[C@@H](CCCN=C(N)N)NC(=O)[C@@H](N)Cc1ccc(O)cc1			6.24				Inhibition (Mus musculus [13]): 0%
CC(=O)O.CCN(CCc1ccc2ccccc2c1)C(=O)CNC(=O)[C@@H](CCCN=C(N)N)NC(=O)[C@@H](N)Cc1ccc(O)cc1					0%	27%	
CC(=O)O.CCN(Cc1ccc(-c2ccccc2)cc1)C(=O)CNC(=O)[C@@H](CCCN=C(N)N)NC(=O)[C@@H](N)Cc1ccc(O)cc1					0%	13%	
CC(=O)O.CCN(CCc1ccco1)C(=O)CNC(=O)[C@@H](CCCN=C(N)N)NC(=O)[C@@H](N)Cc1ccc(O)cc1					0%	0%	
CC(=O)O.CCN(CCc1ccccc1C(F)(F)F)C(=O)CNC(=O)[C@@H](CCCN=C(N)N)NC(=O)[C@@H](N)Cc1ccc(O)cc1			7.14		0%		Inhibition (Mus musculus [14]): 33%
CC(=O)O.CCN(CCc1ccc([N+](=O)[O-])o1)C(=O)CNC(=O)[C@@H](CCCN=C(N)N)NC(=O)[C@H](Cc1ccc(O)cc1)N=C(N)N					15%	17%	
